# Assay: Toxicity liver stage against HepG2, at 10uM
# Type: cell-based
# Design: test concentration 10 uM, cell line HepG2-A16-CD81EGFP
# Conditions: human, HepG2-A16-CD81EGFP cells; read-out: INHIBITION
# Method in brief: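 Uninfected HepG2-A16-CD81EGFP cells, 3 × 10^3 per well, 1536-well, plated on prespotted compound at 10 μM final, parasite-free screening media added to match infected plates; puromycin 10 μM positive, DMSO 0.5% negative; run in parallel with 48 h PbLuc assay at 37 °C, 5% CO2; viability by CellTiter-Glo luminescence, normalized to controls.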
row,SMILES,cytotoxicity at 10 µM [%]
1,COCCN1C[C@H]2CN(C(=O)C3CC3)CCN2C1=O,7.37
2,O=C(c1cccs1)N1CCN(Cc2cc(=O)c3ccccc3[nH]2)CC1,-2.93
3,Cc1nn(-c2ccccc2Cl)c(C)c1CCC(=O)O,4.68
4,O=C(NCCn1cccc1)C(c1ccccc1)N1CCCC1 (stereo unspecified),-0.288
5,CC(C)(C)C(=O)CN1CCc2ccccc2NCCC1=O,-104
6,CC1=Nc2c(c(=O)[nH]n2C2CCCC2)C(c2ccc(O)cc2)S1 (stereo unspecified),-3.39
7,CCc1cnc2c(c1Nc1ccccc1OC)c(=O)n(C)c(=O)n2C,6.87
8,COc1nn(C)cc1C(=O)NCC1(O)CCOCC1,-14.7
9,CC(C)(C)C(=O)NCc1cnn2ccccc12,-10.6
10,O=C(Cn1c(=O)oc2ccccc21)N1Cc2cncnc2C1,-0.0603
11,CCN1C[C@@H]2CN(C(=O)C3CC=CC3)C[C@@H]2C1=O,2.35
12,CC1N(CC2CC2)C(=O)COC12CCN(C(=O)c1cnccn1)CC2 (stereo unspecified),-2.57
13,CC(C)NC(=O)C1CCC2(CCN(c3ncccn3)CC2)CO1 (stereo unspecified),0.442
14,CN1CCN(C(=O)c2ncn3c2CNS(=O)(=O)c2ccccc2-3)CC1,4.5
15,O=C([C@H]1CCCO1)N1CCN(Cc2cccnc2)c2ncccc2C1,13.2
16,Cc1ccc(N2CCCc3sc(C(=O)NCC4CCCO4)nc32)nn1 (stereo unspecified),-1.19
17,NC(=O)N1CC[C@@H]2O[C@@H](COCC(=O)N3CCCC3)CC[C@@H]21,-0.356
18,Cc1ccc(CS(=O)(=O)N2CC[C@H]3[C@H]2CC(=O)N3C)cc1,-7.33
19,Cc1csc(CN2CC[C@H]3C[C@H](C)O[C@@H]3C2)n1,2.58
20,Cc1nc(CN2C(=O)CC[C@@H]3[C@H]2CCN3C(=O)C2CCCO2)cs1 (stereo partly specified),-9.33
21,Cc1ccsc1C(=O)N1CCn2cnc(COCC3CC3)c2C1,6.93
22,NC(=O)Cn1nc(-c2ccccc2F)ccc1=O,-7.69
23,CC(Cn1cc(Br)cn1)C(=O)Nc1ccn(C)n1 (stereo unspecified),-4.49

row,SMILES,cytotoxicity at 10 µM [%]
1,CCn1nc(C)c2nc(C(C)C)nc(N3CCCC3)c21,-1.61
2,Cc1nn(C)c(C)c1-c1ccc(=O)n(C(C)C(=O)NCc2ccco2)n1 (stereo unspecified),6.93
3,CNC(=O)CCc1cc(C)nc(C2CCN(C3CCCCC3)CC2)c1,4.54
4,COc1ccccc1C1CNCCN1C(=O)c1ccc(F)cc1 (stereo unspecified),0.57
5,Nc1nccc(C2CCN(CCO)C2)n1 (stereo unspecified),0.51
6,Cc1nc(Nc2ncccn2)cc(C2CCCN2C2CCOCC2)n1 (stereo unspecified),-4.45
7,Cc1cnn(CC(=O)Nc2cc(-n3nnnc3C3CC3)ccc2F)c1,-5.46
8,CCOC(C)c1nccn1CC(=O)Nc1cc(C)on1 (stereo unspecified),-5.58
9,Cc1nsc(N2CCCN(C(=O)CCc3ccsc3)CC2)n1,3.8
10,N#Cc1cccc(S(=O)(=O)N(CC2CCC2)c2cn[nH]c2)c1,10.9
11,CCc1noc(C(C)N2CCCN(Cc3noc(C4CC4)n3)CC2)n1 (stereo unspecified),-6.87
12,O=C(NCCCn1cccn1)c1nc2ccccc2[nH]1,-7.16
13,CC(C)NC(=O)NC(C)c1nc(-c2ccccc2)cs1 (stereo unspecified),-11.1
14,CC(C)CCC(=O)NCc1ccc(N2CCCCC2)cc1,7.89
15,O=C(c1sccc1C1CC1)N1CCCN(c2cccnn2)CC1,-8.67
16,O=C(c1cc(Cl)c2c(c1)OCO2)N1CCN(c2ncccn2)CC1,-0.769
17,CCOCC(=O)Nc1cc(C)cnc1OC,4.04
18,N#Cc1ccc(OCCn2cccn2)cc1,11.2
19,COc1ccc(C(N)=O)cc1NCc1ncc(C(C)(C)C)o1,-8.2
20,CC(O)CN1CCC(CNCc2ccc(C#N)cc2)CC1 (stereo unspecified),8.83
21,O=C(NCCNS(=O)(=O)C1CCCCC1)c1ccccc1,-3.82
22,CCn1nc2c(cc1=O)CN(Cc1nc(N)c3ccccc3n1)CC2,-5.59
23,COCC(=O)N1CC(C(=O)NCC2CC2)C2(CCOCC2)C1 (stereo unspecified),-105

row,SMILES,cytotoxicity at 10 µM [%]
1,Cc1noc([C@]23COC[C@H]2CN(C(=O)N2CCCC2)C3)n1,-103
2,Cn1cccc1C(=O)N1CCO[C@@H]2CN(Cc3ccco3)C[C@@H]2C1,-97.3
3,CNC(=O)NCC1CCC2(CCN(c3ncccn3)CC2)CO1 (stereo unspecified),-107
4,O=C(c1cnccn1)N1CCN2C[C@H](Oc3cccnc3)C[C@H]2C1,4.62
5,CC(C)c1nccc([C@H]2C[C@@H]3CCN(Cc4ccco4)C[C@H]3O2)n1,-5.25
6,CC1(c2ccccc2)CCC(=O)N(CCN2CCOCC2)C1 (stereo unspecified),-8.65
7,Cc1ccnc(N2CCCC(c3nccn3C(C)C)C2)n1 (stereo unspecified),-9.63
8,Cc1nc(CN(C)Cc2csc(-c3cccs3)n2)co1,-6.06
9,CCC(Nc1nc(C(C)C)nc2c1cnn2C)c1ccc(O)cc1 (stereo unspecified),-51.2
10,Cc1nc(NCC(O)CN2CCCCCC2)c2c(C)noc2n1 (stereo unspecified),-5.78
11,NC(=O)C1CCCN(c2ncnc3c2Cc2ccccc2OC3)C1 (stereo unspecified),-5.64
12,CN1CCCN(c2cnn(Cc3ccc(C(C)(C)C)cc3)c(=O)c2)CC1,11.1
13,Cc1nn(CC(=O)N2CCC3(CN(C)C(=O)O3)C2)c(=O)c2ccccc12 (stereo unspecified),9.74
14,CCOc1ccc(Cl)cc1C(C(=O)O)N1CCC(CO)CC1 (stereo unspecified),2.93
15,CCn1nc(CC(C)C)cc1C(=O)NCC(F)(F)F,21.3
16,CC(C)c1nc(CN(C)Cc2ncccc2C(=O)O)cs1,-15.3
17,O=C(NCCN1CCNC1=O)c1cnc(-c2cccnc2)nc1,-0.885
18,CCc1nc(CC(=O)N2CCCC2c2c(C)nn(C)c2OC)cs1 (stereo unspecified),-2.17
19,Cc1cc(C)n(CC2CN(CC3CCCC3)CCO2)n1 (stereo unspecified),-16.4
20,CCn1cc(CN2CCCN(C(=O)CCc3cnn(C)c3)CC2)cn1,0.153
21,Cc1nc2cc(O)nn2c(C)c1CCC(=O)NCCCC(C)C,-1.52
22,Cc1ccc(CS(=O)(=O)CC(=O)NCCCOC(C)C)cc1,-2.9
23,COC(=O)C(NC(=O)CC(C)C)c1cc(F)ccc1F (stereo unspecified),-0.481

row,SMILES,cytotoxicity at 10 µM [%]
1,COc1ccccc1CC(=O)NS(=O)(=O)c1ccc(C#N)cc1,-10.4
2,CC(C)c1nccn1C1CCCN(C(=O)CCCc2ccccn2)C1 (stereo unspecified),-9.02
3,CCOc1ccnc(N2CCN(C(=O)c3cccnc3)CC2)n1,-5.19
4,CC(C)c1noc(C(C)N2CCN(Cc3cccs3)CC2)n1 (stereo unspecified),-6.18
5,CNC(=O)c1ccc(C(=O)N2CCCC(n3ccnc3C)C2)cn1 (stereo unspecified),-0.248
6,CSc1nccn1-c1cccc(C(=O)NCCC(=O)NC(C)C)c1,0.153
7,C1CC(c2noc(C3CC3)n2)N(Cc2nnc(C3CC3)o2)C1 (stereo unspecified),-5.83
8,COCCOc1ncccc1C(=O)N1CCCC1Cn1cc(C)cn1 (stereo unspecified),-2.95
9,Cc1cnn(CC2CCCCN2C(=O)c2cccnc2N(C)C)c1 (stereo unspecified),-7.37
10,CC(=O)NC1CCCN(C(=O)NCCOc2ccc3c(c2)OCO3)C1 (stereo unspecified),-31
11,CC(C)c1cc(C(=O)N2CCCC(n3cncn3)C2)n[nH]1 (stereo unspecified),-11.9
12,O=C(CCc1c(F)cccc1F)N1CCCCC1Cn1cccn1 (stereo unspecified),-11.1
13,CCn1cnnc1CNC(=O)N1CCN(CC(C)C)CC1,9.18
14,CCOc1ncccc1C(=O)N(C)C1CCN(c2ccccn2)CC1,-18.7
15,Cc1ccoc1C(=O)N1CCCN(Cc2cnn(C)c2)CC1,-11.1
16,CCn1cc(CN2CCCN(C(=O)c3c(C)oc(C)c3C)CC2)cn1,-8.89
17,CCC(O)CN1CCN(C(=O)Cc2nc(-c3ccco3)oc2C)CC1 (stereo unspecified),-2.94
18,CC(=O)N1CCN(Cn2nc(-c3ccc(F)cc3)oc2=O)CC1,-3.89
19,Cc1cc2n(n1)CC(CNCc1cnn(-c3ccccc3)c1)CN2 (stereo unspecified),-9.01
20,CCN(C(=O)CS(=O)(=O)Cc1cc(Cl)c2c(c1)OCCCO2)C1CC1,0.787
21,CC(=O)N1CCCN(C(=O)c2ccn(-c3cccc(Cl)c3)n2)CC1,-1.37
22,CCc1nc(C)c(C(=O)NCCN2CCC(C)CC2)s1,-5.6
23,Cc1ccc(CN(CCCN(C)C)Cc2cnc(N(C)C)nc2)o1,2.26

row,SMILES,cytotoxicity at 10 µM [%]
1,Cc1ccc(CN(CCN(C)C)Cc2ccnn2C2CCCCO2)o1 (stereo unspecified),0.267
2,Cc1cccc(CN2CCC(c3csc4nccn34)CC2)n1,1.54
3,O=C(C1CN(Cc2ccsc2)Cc2ccnn2C1)N1CCCC1 (stereo unspecified),-6.93
4,CCN(CC)c1ncc2c(c1C(=O)O)CCN(C1CCOC1)C2 (stereo unspecified),15.7
5,C1CN(CC2CC2)C(COCC2CC2)c2nnn(CC3CC3)c21 (stereo unspecified),-3.66
6,Cc1ccc(CN2CCOC3(CCN(C(=O)N4CCCC4)CC3)C2)cc1,5.7
7,CCOC1COC2(CCN(c3ccccn3)CC2)C1 (stereo unspecified),3.77
8,O=C(NCCCO)c1cc(-c2cc[nH]n2)n2ccccc12,14.3
9,O=C([C@@H]1C[C@@H]2CCN(Cc3ccccn3)C[C@H]2O1)N1CCCO1,2.29
10,Cc1nc(CN2CCc3ncnc(-c4ccc(F)cc4)c3CC2)cs1,4.89
11,c1cc(C2CC2)n2cnc(C3CN(Cc4nccs4)CCO3)c2c1 (stereo unspecified),1.49
12,CC(C)N1CCC2(CCN(C(=O)c3cccnc3)CC2)C1,5.27
13,O=C(c1ccccc1F)N1C[C@H]2CCC[C@@]2(COCc2ccncc2)C1,7.4
14,Cc1cnc(N2CCc3ncnc(N4CCN(C)CC4)c3CC2)nc1,-1.73
15,O=C(CC1CC1)N1C[C@@H]2CCN(c3cnccn3)C[C@@H]2C1,5.03
16,CCN1CCO[C@@H]2CN(S(=O)(=O)c3cccs3)CC[C@@H]2C1,4.82
17,CN(C)Cc1noc2c1CN(Cc1ccsc1)CC2,-2.88
18,CC(c1ccccc1)n1cc2nc(N(C)C)[nH]cc-2c1=O (stereo unspecified),-25.5
19,Cn1nc(Br)c2c(NCCN)ncnc21,20.2
